Here are results for one molecule from ChEMBL document CHEMBL5608187, “Discovery of pyridoquinoxaline-based new P-gp inhibitors as coadjutant against Multi Drug Resistance in cancer” (Eur J Med Chem, 2024).

Activity calls are given as the source filed them. No cut-off for these calls is given here.

Data set [1] concerns the target T1, ATP-dependent translocase ABCB1 (Homo sapiens, UniProt P08183). The data set is described as follows: Inhibition of P-gp in human HT1197 cells assessed as increase in green fluorescence intensity at 0.1 to 10 uM incubated for 15 mins followed by incubation with EFFLUX-ID Green Detection Reagent and Hoeschst-33342 dye and measured after 30 mins by fluorescence analysis. It is filed as cell-based. Particulars: ht1197, 0.25 h, dose 0.1-10 µM. Put shortly: (§1)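 5000 cells/well in phenol-red-free medium plated 24 h before; compounds 0.1, 1, 10 µM for 15 min, then EFLUXX-ID Green reagent (1:200) plus Hoechst-33342 1 µg/mL, 30 min 37 °C. Widefield imaging; median green intensity from 250 cells per well normalized to untreated wells. Mean ± SD of three wells; one-tailed t-test.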

Data set [2] concerns A498. The data set is described as follows: Coadjutant activity against multidrug resistance in human A498 cells assessed as potentiation of etoposide-induced cell growth inhibition at 4 uM incubated for 72 hrs in presence of 0.04 to 40 uM etoposide by SiR-DNA/CellTox Green Dye based fluorescence analysis. In kind it is functional. Put shortly:
(§2)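 Growth by live-cell imaging: 500 cells/well plated with SiR-DNA and CellTox Green dye; serial dilutions in phenol-red-free complete medium added next day. Imaged at addition and at 72 h. Live cells = SiR-DNA nuclei minus CellTox-positive dead cells; percentage growth calculated. Three technical replicates; two-tailed t-test. Inhibitor paired with anticancer drug at fixed or scaled levels.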

The subject of another data set is HGC-27. In words: Coadjutant activity against multidrug resistance in human HGC-27 cells assessed as potentiation of vincristine-induced cell growth inhibition by measuring cell growth at 4 uM incubated for 72 hrs in presence of 0.02 to 20 uM vincristine by SiR-DNA/CellTox Green Dye based fluorescence analysis. Set-up: scale not given: the % may be the effect or the level left. It is filed as functional. Put shortly:
as §2

Data set [3] relates to SK-HEP1. In words: Coadjutant activity against multidrug resistance in human SK-HEP1 cells assessed as potentiation of cisplatin-induced cell growth inhibition at 4 uM incubated for 72 hrs in presence of 0.1 to 100 uM cisplatin by SiR-DNA/CellTox Green Dye based fluorescence analysis. In kind it is functional. Put shortly:
(§3)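 Cisplatin co-treatment, 72 h imaging growth assay (SiR-DNA nuclei minus CellTox Green dead cells, 500 cells/well, phenol-red-free medium). Combinations: inhibitor fixed with cisplatin 0.1–100 µM, or cisplatin fixed at 0.25 µM with inhibitor 0.25–4 µM. Three technical replicates, mean ± SD; two-tailed t-test.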

Data set [4] addresses T1, ATP-dependent translocase ABCB1. In words: Inhibition of P-gp in human HCT-15 cells assessed as increase in green fluorescence intensity at 0.1 to 10 uM incubated for 15 mins followed by incubation with EFFLUX-ID Green Detection Reagent and Hoeschst-33342 dye and measured after 30 mins by fluorescence analysis. The following applies: hct-15, 0.25 h, dose 0.1-10 µM. It is filed as cell-based. Put shortly: as §1

The next data set deals with A704. The data set is described as follows: Coadjutant activity against multidrug resistance in human A704 cells assessed as potentiation of vincristine-induced cell growth inhibition at 0.25 to 4 uM incubated for 72 hrs in presence of 0.2 uM vincristine by SiR-DNA/CellTox Green Dye based fluorescence analysis. The following applies: dose 0.25-4 µM. In kind it is functional. Put shortly:
as §2

For data set [5], the system named is HT-29. The data set is described as follows: Coadjutant activity against multidrug resistance in human HT-29 cells assessed as potentiation of cisplatin-induced cell growth inhibition at 4 uM incubated for 72 hrs in presence of 0.1 to 100 uM cisplatin by SiR-DNA/CellTox Green Dye based fluorescence analysis. In kind it is functional. Put shortly:
as §3

For data set [6], the system named is U-87 MG. In words: Coadjutant activity against multidrug resistance in human U-87 MG cells assessed as potentiation of etoposide-induced cell growth inhibition at 4 uM incubated for 72 hrs in presence of 0.04 to 40 uM etoposide by SiR-DNA/CellTox Green Dye based fluorescence analysis. It is filed as functional. The following applies: U-87MG ATCC. Put shortly:
as §2

Data set [7] relates to A498. In words: Coadjutant activity against multidrug resistance in human A498 cells assessed as potentiation of vincristine-induced cell growth inhibition at 0.25 to 4 uM incubated for 72 hrs in presence of 0.2 uM vincristine by SiR-DNA/CellTox Green Dye based fluorescence analysis. In kind it is functional. Particulars: dose 0.25-4 µM. Put shortly:
as §2

Data set [8] addresses T1, ATP-dependent translocase ABCB1. In words: Inhibition of P-gp in human A498 cells assessed as increase in green fluorescence intensity at 0.1 to 10 uM incubated for 15 mins followed by incubation with EFFLUX-ID Green Detection Reagent and Hoeschst-33342 dye and measured after 30 mins by fluorescence analysis. In kind it is cell-based. Particulars: a498, 0.25 h, dose 0.1-10 µM. Put shortly:
as §1

A further data set relates to HCT-116. In words: Coadjutant activity against multidrug resistance in human HCT-116 cells assessed as potentiation of cisplatin-induced cell growth inhibition at 4 uM incubated for 72 hrs in presence of 0.1 to 100 uM cisplatin by SiR-DNA/CellTox Green Dye based fluorescence analysis. In kind it is functional. Put shortly:
as §3

The test system of data set [9] is U-87 MG. In words: Coadjutant activity against multidrug resistance in human U-87 MG cells assessed as potentiation of vincristine-induced cell growth inhibition at 4 uM incubated for 72 hrs in presence of 0.02 to 20 uM vincristine by SiR-DNA/CellTox Green Dye based fluorescence analysis. In kind it is functional. The following applies: U-87MG ATCC. Put shortly:
as §2

The target of data set [10] is T1, ATP-dependent translocase ABCB1. The data set is described as follows: Inhibition of P-gp in human CAKI-2 cells assessed as increase in green fluorescence intensity at 0.1 to 10 uM incubated for 15 mins followed by incubation with EFFLUX-ID Green Detection Reagent and Hoeschst-33342 dye and measured after 30 mins by fluorescence analysis. It is filed as cell-based. The following applies: caki-2, 0.25 h, dose 0.1-10 µM. Put shortly:
as §1

Data set [11] relates to HT-29. The data set is described as follows: Coadjutant activity against multidrug resistance in human HT-29 cells assessed as potentiation of vincristine-induced cell growth inhibition at 4 uM incubated for 72 hrs in presence of 0.02 to 20 uM vincristine by SiR-DNA/CellTox Green Dye based fluorescence analysis. In kind it is functional. Put shortly:
as §2

The subject of data set [12] is SK-HEP1. The data set is described as follows: Coadjutant activity against multidrug resistance in human SK-HEP1 cells assessed as potentiation of vincristine-induced cell growth inhibition at 4 uM incubated for 72 hrs in presence of 0.02 to 20 uM vincristine by SiR-DNA/CellTox Green Dye based fluorescence analysis. It is filed as functional. Put shortly: as §2
In data set [13] the test system is HT-29. The data set is described as follows: Cytotoxicity against human HT-29 cells assessed as inhibition of cell growth at 4 uM incubated for 72 hrs by SiR-DNA/CellTox Green Dye based fluorescence analysis. It is filed as toxicity. Particulars: ht-29, 72 h. Put shortly:
(§4)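 Single-agent control at 4 µM, no anticancer drug. 500 cells/well with SiR-DNA and CellTox Green; imaged at addition and 72 h. Live count = total nuclei minus dead cells, expressed as percent growth. Three technical replicates.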

The subject of a further data set is HuP-T3. In words: Coadjutant activity against multidrug resistance in human HuP-T3 cells assessed as potentiation of cisplatin-induced cell growth inhibition at 0.25 to 4 uM incubated for 72 hrs in presence of 0.25 uM cisplatin by SiR-DNA/CellTox Green Dye based fluorescence analysis. Particulars: dose 0.25-4 µM. It is filed as functional. Put shortly: as §3

Another data set has as its system MeWo. In words: Cytotoxicity against human MeWo cells assessed as inhibition of cell growth at 4 uM incubated for 72 hrs by SiR-DNA/CellTox Green Dye based fluorescence analysis. In kind it is toxicity. Put shortly:
as §4

A further data set relates to SK-N-SH. The data set is described as follows: Coadjutant activity against multidrug resistance in human SK-N-SH cells assessed as potentiation of etoposide-induced cell growth inhibition at 4 uM incubated for 72 hrs in presence of 0.04 to 40 uM etoposide by SiR-DNA/CellTox Green Dye based fluorescence analysis. In kind it is functional. Put shortly: as §2
For data set [14], the system named is U-87 MG. The data set is described as follows: Cytotoxicity against human U-87 MG cells assessed as inhibition of cell growth at 4 uM incubated for 72 hrs by SiR-DNA/CellTox Green Dye based fluorescence analysis. It is filed as toxicity. Particulars: u-87mg atcc. Put shortly: as §4

T1 sequence (P08183 whole entry): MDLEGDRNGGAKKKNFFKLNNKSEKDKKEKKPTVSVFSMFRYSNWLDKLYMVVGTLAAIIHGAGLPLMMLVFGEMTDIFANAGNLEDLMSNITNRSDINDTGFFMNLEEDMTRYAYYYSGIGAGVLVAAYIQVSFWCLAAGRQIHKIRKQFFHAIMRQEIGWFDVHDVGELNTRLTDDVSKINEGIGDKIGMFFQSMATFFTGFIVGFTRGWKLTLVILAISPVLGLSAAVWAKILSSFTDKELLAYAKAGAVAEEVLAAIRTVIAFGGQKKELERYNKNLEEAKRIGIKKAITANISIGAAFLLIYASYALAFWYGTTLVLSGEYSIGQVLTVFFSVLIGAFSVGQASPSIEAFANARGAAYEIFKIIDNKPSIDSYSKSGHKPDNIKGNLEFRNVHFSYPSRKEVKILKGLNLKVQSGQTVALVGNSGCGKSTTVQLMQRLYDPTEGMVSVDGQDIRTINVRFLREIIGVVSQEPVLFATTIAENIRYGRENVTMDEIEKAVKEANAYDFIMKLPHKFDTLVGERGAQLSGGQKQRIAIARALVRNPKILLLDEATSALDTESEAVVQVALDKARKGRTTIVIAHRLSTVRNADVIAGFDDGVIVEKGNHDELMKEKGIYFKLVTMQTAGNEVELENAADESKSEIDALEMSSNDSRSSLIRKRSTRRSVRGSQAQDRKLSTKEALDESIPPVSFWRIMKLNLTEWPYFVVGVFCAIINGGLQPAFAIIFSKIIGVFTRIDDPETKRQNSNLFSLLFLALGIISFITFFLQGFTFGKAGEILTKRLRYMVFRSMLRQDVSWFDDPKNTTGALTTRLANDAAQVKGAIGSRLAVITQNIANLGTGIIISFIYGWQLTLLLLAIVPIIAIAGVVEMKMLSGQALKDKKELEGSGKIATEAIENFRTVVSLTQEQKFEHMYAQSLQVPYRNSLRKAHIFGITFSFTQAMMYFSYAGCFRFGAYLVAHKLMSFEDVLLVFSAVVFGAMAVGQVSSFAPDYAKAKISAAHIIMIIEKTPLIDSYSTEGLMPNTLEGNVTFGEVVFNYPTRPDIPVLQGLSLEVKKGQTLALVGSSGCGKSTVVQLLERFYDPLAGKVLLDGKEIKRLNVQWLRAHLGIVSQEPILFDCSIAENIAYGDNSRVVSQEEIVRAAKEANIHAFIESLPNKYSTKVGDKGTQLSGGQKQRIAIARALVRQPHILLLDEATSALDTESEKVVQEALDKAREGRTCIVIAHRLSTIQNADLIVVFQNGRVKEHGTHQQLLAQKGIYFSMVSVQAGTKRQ

As for `O=C(Nc1ccccc1)c1ccccc1OCc1nc2cc3cccnc3cc2nc1COc1ccccc1C(=O)Nc1ccccc1`, the “inhibition (INH)” value in data set [1] is given as “Not Active”; in data set [4], “Active”; in [8], “Not Active”; in data set [10] it was “Active”. Besides, the result in the data set with A498 [2], in the data set on A704, in the data set with U-87 MG [6], in the data set on A498 [7], with U-87 MG [9] and in the data set with HT-29 [11] was Active. Also, the result in the data set on SK-HEP1 [12] and in the data set on SK-N-SH was Active. Moreover, the Activity is 50% in the data set with HGC-27, “Non-Toxic” in the data set with HT-29 [13], “Non-Toxic” in the data set on MeWo and “Non-Toxic” in the data set on U-87 MG [14]. The outcome in the data set with SK-HEP1 [3], in the data set on HT-29 [5], in the data set on HCT-116 and with HuP-T3 was inactive.
